The text below walks through data of PMC10921549 (Journal of Agricultural and Food Chemistry, 2024).

Assay [1] concerns the target T1, OR8H1 (Homo sapiens, UniProt Q8NGG4).
T1 sequence (Q8NGG4 1-311): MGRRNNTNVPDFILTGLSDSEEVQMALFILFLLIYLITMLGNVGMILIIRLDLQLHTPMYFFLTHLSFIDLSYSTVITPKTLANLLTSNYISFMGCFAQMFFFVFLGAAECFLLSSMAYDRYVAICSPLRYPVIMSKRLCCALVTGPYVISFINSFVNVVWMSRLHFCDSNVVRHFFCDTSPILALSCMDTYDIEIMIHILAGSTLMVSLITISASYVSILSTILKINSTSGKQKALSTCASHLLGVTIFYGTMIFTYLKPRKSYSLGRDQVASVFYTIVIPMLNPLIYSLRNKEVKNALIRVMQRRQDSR
Kind of assay: HEK-293 cell-based cAMP luminescence. To be noted: for KFO library screening response of OR8H1 (2σ-threshold): each KFO 300 μmol/L, normalized to OR8H1 response to 30 μmol/L TDN; for agonist validation by concentration–response relation on OR8H1: human OR8H1. In outline: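 In HEK-293 cells expressing recombinant human OR8H1 with GloSensor cAMP luciferase, each of 180 GC-pure food odorants is applied at 300 μmol/L (n = 1, triplicate). After basal subtraction, mock is subtracted and responses are normalized to the 30 μmol/L reference agonist signal; the hit threshold is 2σ. For concentration–response, EC50 comes from a nonlinear Hill fit (slope ≤2.9, weighted by 0.1/SD). Results are mean ± SD.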

For assay [2] the following is noted: cited from earlier work.
Assay [3] deals with 386 human OR types and 380 of their most frequent variants. Nature of the assay: Screening of TDN against OR library of 766 cDNAs. To be noted: 100 μmol/L TDN, 766 OR cDNAs. In kind it is cell-based.
Assay [4] deals with ptOR8H1. Nature of the assay: HEK-293 cAMP luminescence assay, chimp ortholog ptOR8H1. It is filed as cell-based, Pan troglodytes (chimpanzee). As to conditions: for response of chimp orthologue (concentration–response): ptOR8H1. In a few lines:
(§1)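 HEK-293 cells (37 °C, 5% CO2, 100% humidity; high-glucose DMEM, 10% FBS, 2 mM L-glutamine, penicillin/streptomycin) transiently express the OR ortholog with a GloSensor cAMP luciferase, and luminescence is read after odorant application. Basal signal is subtracted, data are normalized to a reference odorant–receptor maximum, and mock is subtracted. EC50 comes from a Hill fit weighted by 0.1/SD, with slope ≤2.9. Results are mean ± SD; surface expression is checked by flow cytometry.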

Assay [5] has as its system ecOR8H1. Nature of the assay: HEK-293 cAMP luminescence assay, horse ortholog ecOR8H1. In kind it is cell-based, Equus caballus (horse). In outline: as §1
Assay [6] concerns OR2W1. To be noted: present study and ref 50; cited from earlier work.

What is called EC50 is the concentration needed to bring the measured effect to its halfway point.

As for `C=C(C)[C@@H]1CC=C(C)C(=O)C1` [Compound 6, (5R)-2-methyl-5-prop-1-en-2-ylcyclohex-2-en-1-one], in assay [1], a half-maximal response (EC50) required 193 ± 9.52 µM, the “KFO library screening response of OR8H1 (2σ-threshold)” value is “false-negative responder” and the “agonist validation by concentration–response relation on OR8H1” value was “agonist of OR8H1”.
On to `Cc1ccc2c(c1)C=CCC2(C)C` [TDN, 1,1,6-trimethyl-1,2-dihydronaphthalene], for which the EC50 in assay [1] came to 32 ± 6.09 µM; in assay [4] (chimp ptOR8H1 in HEK-293, n = 3) it was 37.8 ± 29.1 µM. The “odor (detection) threshold in Riesling wine” value in assay [2] (Riesling wine) is 2.3 µg/L. Besides, the “odor threshold, originally reported” value in assay [2] is 20 µg/L. Besides, the detection threshold in assay [2] (spiked model wine) was 2 µg/L. In addition, the “receptor activation above 3σ-threshold in OR library screening” value in assay [3] is “exclusively activated a single OR above a 3σ-threshold: OR8H1”. In addition, in assay [4], the “response of chimp orthologue (concentration–response)” value (“response of chimp orthologue” below) is “responded”. For the same compound, in assay [4] (ptOR8H1 versus human OR8H1), the “efficacy lower than at the human receptor” value is listed as roughly 7 fold. Also, the “response of horse orthologue to TDN” value in assay [5] is “nonresponding”.
In assay [1], `COc1nccnc1C(C)C` [Compound 3, 2-methoxy-3-propan-2-ylpyrazine] registered an EC50 of 147 ± 8.64 µM.
Consider `C=CCc1ccc(OC)c(OC)c1` [Compound 2, 1,2-dimethoxy-4-prop-2-enylbenzene], for which the “activation of OR2W1” value in assay [6] is on record as “did not activate”. For the same compound, the EC50 in assay [1] was found to be 114 ± 20.1 µM.
Consider `C=C(C)c1ccc(C)cc1` [Compound 1, 1-methyl-4-(prop-1-en-2-yl)benzene], for which a half-maximal response in assay [1] (EC50) required 336 ± 74.9 µM.
Compound `CC1=CCC(C(C)(C)S)CC1` (stereo not drawn) [Compound 8, 2-(4-methylcyclohex-3-en-1-yl)propane-2-thiol] registered an EC50 in assay [1] of 206 ± 80.8 µM. Further, in assay [4], the “response of chimp orthologue” value was “responded”.
Turning to `CC(=O)c1ccc2ccccc2c1` [2-acetylnaphthalene], the “agonist validation by concentration–response relation on OR8H1” value in assay [1] is “agonist for OR8H1”.
As for `CC(C)c1ccc(C=O)cc1` [Compound 7, 4-Propan-2-ylbenzaldehyde], the “activation of OR2W1” value in assay [6] is listed as “did not activate”. This compound had a concentration for a half-maximal effect (EC50) in assay [1] of 92 ± 11.7 µM. For the same compound, the “response of chimp orthologue” value in assay [4] is recorded as “responded”.
For `CCCc1ccc(O)c(OC)c1` [Compound 5, 2-methoxy-4-propylphenol], in assay [2] (water/EtOH (60/40)), the “odor threshold (OT in water/EtOH (60/40))” value was 1.9 ^b[35] μg/kg.
On to `CC(=O)OCCc1ccccc1` [2-phenylethyl acetate], for which the “KFO library screening response of OR8H1 (2σ-threshold)” value in assay [1] is “did not activate OR8H1”.
